# Screening results from PubChem BioAssay.
# FN deposit inh – inhibitors of fibronectin matrix deposition, primary screen, AH1F cells, Alexa488-fibronectin fluorescence, plate reader; AH1F fibroblasts, overnight; inhibition, % at 12.6 µM; hit rate 0.086% among 350,000;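 active means mean inhibition across replicates of 30% or more, regardless of how many single replicates reach that level; inconclusive means mean under 30% yet at least half of replicates reach 30%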;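 further: positive control wells lacked labelled fibronectin entirely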
#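 Material: AH1F fibroblast monolayer depositing Alexa488-labelled fibronectin into matrix | Input: 10000 AH1F cells/well | Medium: DMEM plus 2% serum, read in PBS | Reagent: Alexa488-fibronectin, 24 nM final in well | Compound dosing: One dose per compound, pinned | Schedule: 1 h adhesion, overnight exposure | Measured by: Fluorescence at 485 nm excitation, 525 nm emission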
# CaV13 FRET inh – Disruptors of the CACNA1D IQ motif to Ca2+-dependent inactivation inhibitor domain association, primary screening, Förster resonance energy transfer in intact living … | HEK cells, CFP/YFP FRET ICDI-IQ, plate reader, 10 min; percent FRET-ratio fall versus neutral wells | inhibition, % at 12.3 µM | hit rate 0.098% among 340,000;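 active means mean replicate inhibition of at least 30% and at least 1% of replicates passing that level; inconclusive means only one of the two criteria is met; inactive means neither criterion is met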;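 further: 0% = median of the neutral control wells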
# Xi reactivation – activators of inactive X chromosome reactivation, primary screen, imaging, XiGFP fibroblasts, GFP high-content imaging, set 2; XiGFP mouse fibroblasts, % GFP-positive cells imaging, 3 d; cells co-treated with 5-aza-dC sensitizer; scaled so ellipticine positive control = 100%; activation, % at 7.58 µM; hit rate 0.055% among 360,000; AID 743238, 2013;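 active means mean normalized replicate activation at least 10% and every replicate at or above 10%; inconclusive means only one of the two criteria met; inactive means mean below 10% and not all replicates reach 10%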;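 further: 0% = median of on-plate neutral control wells and 100% = ellipticine 6 µM median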
#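 Material: SV40-immortalized XiGFP fibroblast cells, line 68-5-11 | Buffer or medium: DMEM containing 5-aza-dC | Dosing: One concentration, pinned | Times: 3 d treatment, 15 min room-temperature fixation | Controls: Ellipticine 6 µM positive control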
# CASP6 VEID inh – human caspase-6 inhibitors, primary screen, biochemical, VEID-R110 fluorescence, single point, set 2; hit rate 0.53% among 350,000; inhibition, % at 12.5 µM; purified caspase-6, Z-VEID-R110 cleavage fluorescence; P55212;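 active means mean inhibition across replicates at least about 35%, with every replicate also reaching that limit, limit read from the data; inconclusive means only one of the two criteria met; inactive means neither criterion met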;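 further: 0% = median of neutral control wells and 100% = no fluorescence left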
# Target sequence (P55212 24-179 limits assumed): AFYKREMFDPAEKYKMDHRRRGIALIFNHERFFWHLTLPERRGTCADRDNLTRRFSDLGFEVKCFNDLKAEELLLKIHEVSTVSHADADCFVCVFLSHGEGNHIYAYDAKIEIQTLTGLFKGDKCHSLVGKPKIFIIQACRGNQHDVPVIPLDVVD
# Target sequence (P55212 194-293 limits assumed): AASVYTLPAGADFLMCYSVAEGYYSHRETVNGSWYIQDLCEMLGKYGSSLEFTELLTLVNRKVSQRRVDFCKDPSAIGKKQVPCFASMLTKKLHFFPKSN
# DENV2 CPE – inhibitors of DENV2 cytopathic effect, primary screen, cell-based, plate reader, single concentration; DENV2-infected cells, cytopathic effect rescue; CPE inhibition, % at 9.99 µM; hit rate 1.7% among 350,000; AID 651640, 2012; in the data active means CPE inhibition above about 20%, passing the limit was not always enough; inconclusive means no clear call, values can overlap the other calls; tested in BHK-21 cells;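 further: 0% = median of neutral control wells and 100% = median of positive control wells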
# * = called active by the depositor; ? = inconclusive; · = no result shown; + = active, no number; ! = not active in a repeat. Compounds with a hit are over-represented: about 2% of the library has one in this group of screens.
SMILES,FN deposit inh,CaV13 FRET inh,Xi reactivation,CASP6 VEID inh,DENV2 CPE
O=C(CCc1ccco1)CCc1ccco1,1,-6,0,76*,2
CCCN(CC1CCCO1)C(=O)c1cc(COc2cccc(OC)c2)on1 (stereo not drawn),-3,-2,0,2,-3
COc1ccc(-c2cc3ccccc3c(=O)o2)cc1,-8,-10,0,4,5
CSc1ccc(C=NNc2ccc(S(=O)(=O)Nc3ccccc3C(=O)O)cc2[N+](=O)[O-])cc1,3,-7,0,41*,3
CCN1CCc2c(sc(NC(=O)Nc3ccc(Cl)c(Cl)c3)c2C(N)=O)C1,-243,59*,105*,-2,-1
C[C@H](CO)N1C[C@H](C)[C@@H](CN(C)C(=O)Nc2ccc3c(c2)OCO3)Oc2ccc(NC(=O)Cn3cnnn3)cc2CC1=O,·,·,0,3,24*
COC(=O)C[C@@H]1CC[C@@H]2[C@H](COc3ccc(NC(=O)c4cc(C)on4)cc3C(=O)N2C)O1,11,·,0,1,-13
O=C1C[C@H](c2ccccc2)C(=O)N[C@@H](c2ccc(F)cc2)C/C=C\CCN1,-9,·,0,·,·
Cc1cc(N2CCCC2)ccc1NC(=O)CN1C(=O)NC2(CCCCC2)C1=O,-3,-7,0,39*,-5
O=S(=O)(c1ccc(NC(=S)N2CCCCC2)cc1)N1CCCCC1,·,-6,0,-4,-3
O=C(COC(=O)c1ccc([N+](=O)[O-])o1)NC1CCCC1,·,-6,0,10,0
C[C@@H]1CN([C@H](C)CO)S(=O)(=O)c2ccc(-c3ccncc3)cc2O[C@@H]1CN(C)CC1CC1,7,·,-1,1,6
CC1C=NC(S(=O)(=O)N2CC[C@@H]3[C@@H](CO)N(C)c4ccc(-c5ccc(F)cc5)cc4[C@@H]32)=N1 (stereo partly drawn),10,·,0,·,21*
COCCNC(=O)COc1ncnc2ccc(Br)cc12,·,0,·,·,·
Nc1cccc(Nc2ccccc2)c1,-5,0,0,0,0
CN(C)S(=O)(=O)c1ccc2c(c1)/C(=C/c1cc3c([nH]1)CCCC3)C(=O)N2,-2,-7,113*,-5,-6
C[C@H]1CN([C@@H](C)CO)C(=O)c2cccc(NC(=O)CCCCCC(=O)Nc3ccccc3N)c2O[C@H]1CN(C)C,·,·,0,-1,-6
CC1(C)Oc2ccc3ccc(=O)oc3c2C[C@H]1O[C@@H]1O[C@H](CO)[C@@H](O)[C@H](O)[C@H]1O,1,-11,0,22,41*
COCC(=O)Nc1ccc2c(c1)OC[C@H](C)N(Cc1cc(F)ccc1F)C[C@@H](C)[C@H](OC)CN(C)C2=O,8,·,0,-1,3
COc1ccc(NC(=O)/C=C/c2cccc(C(F)(F)F)c2)cn1,-2,-3,0,1,23*
C[C@@H]1CN([C@@H](C)CO)C(=O)CCCn2cc(nn2)CO[C@H]1CN(C)Cc1ccc2cccnc2c1,1,·,0,·,·
COc1cccc(S(=O)(=O)N(C)C[C@H]2Oc3cc(C#CCC(C)C)ccc3S(=O)(=O)N([C@H](C)CO)C[C@H]2C)c1,-6,·,0,0,?
COc1ccccc1-c1ccc([C@@H]2[C@@H](CO)N(C(=O)C3CC3)C23CN(C(C)=O)C3)cc1,·,·,0,-6,79*
O=C(C1CCOCC1)N1CC(=O)N2[C@@H](CO)[C@H](c3ccc(C#CC4CCCC4)cc3)[C@@H]2C1,9,·,0,-3,52*
CCCN(C(=O)c1ccc2c(SCC(=O)O)c3c(nc2c1)CCC3)c1cccc(C)c1,2,-7,0,65*,8
SMILES,FN deposit inh,CaV13 FRET inh,Xi reactivation,CASP6 VEID inh,DENV2 CPE
CCN(CC)S(=O)(=O)c1cccc(C(=O)NCC2(N3CCOCC3)CCCCC2)c1,4,-6,0,-3,95*
N#C[C@@H]1[C@@H](c2ccccc2-c2cccc(F)c2)[C@@H](CO)N1C(=O)C1CCC1,-3,·,0,1,29*
COc1ccc(NC(=O)N(C)C[C@@H]2OCc3cnnn3CCCC(=O)N([C@@H](C)CO)C[C@@H]2C)cc1,-9,-6,0,-3,24*!
COc1cc(SC)ccc1C(=O)NCC1CCCCC1,-8,-7,0,0,-2
COc1ccc(-c2nc3c(C)cc(Br)cn3c2Cc2ccccc2)cc1OC,-5,-6,0,-1,-15
COc1ccc(-c2ccccc2[C@@H]2[C@@H](C#N)N(C(=O)C3CC3)[C@H]2CO)cc1,0,·,0,-4,27*
CCCN1C[C@H](C)[C@@H](OC)CN(C)C(=O)c2cc(NC(=O)NC3CCCC3)ccc2OC[C@H]1C,-9,·,0,·,·
COc1ccc(S(=O)(=O)Nc2ccc3c(c2)CC(=O)N([C@@H](C)CO)C[C@H](C)[C@H](CN(C)Cc2ccc4c(c2)OCO4)O3)cc1,-6,·,0,-1,28*
COCC#Cc1ccc(CC[C@H]2O[C@H]3CC[C@H](CO)O[C@H]3C[C@H]2NC(=O)Nc2c(C)noc2C)cc1,·,·,·,-3,-2
O=C1CCN(Cc2ccccc2)CCN1[C@H](COc1ccccc1)c1ccccc1,-8,-5,0,0,-5
COC(=O)CCCC1=CC2=CC(=O)C(C)(OC(=O)c3cccs3)C(=O)C2=CN1CCc1ccccn1 (stereo not drawn),4,-4,1,14,24*
CCOc1cc(N2CCOCC2)c(OCC)cc1NC(=O)CN1CCN(Cc2ccc3c(c2)OCO3)CC1,0,-5,-1,2,29*
